Assay results collected from several papers.
Protocols differ between the studies behind these lines.
Target: Mitogen-activated protein kinase kinase kinase 2 (MAP3K2, Homo sapiens, UniProt Q9Y2U5)
Sequence (Q9Y2U5 1-619, as in one of the studies): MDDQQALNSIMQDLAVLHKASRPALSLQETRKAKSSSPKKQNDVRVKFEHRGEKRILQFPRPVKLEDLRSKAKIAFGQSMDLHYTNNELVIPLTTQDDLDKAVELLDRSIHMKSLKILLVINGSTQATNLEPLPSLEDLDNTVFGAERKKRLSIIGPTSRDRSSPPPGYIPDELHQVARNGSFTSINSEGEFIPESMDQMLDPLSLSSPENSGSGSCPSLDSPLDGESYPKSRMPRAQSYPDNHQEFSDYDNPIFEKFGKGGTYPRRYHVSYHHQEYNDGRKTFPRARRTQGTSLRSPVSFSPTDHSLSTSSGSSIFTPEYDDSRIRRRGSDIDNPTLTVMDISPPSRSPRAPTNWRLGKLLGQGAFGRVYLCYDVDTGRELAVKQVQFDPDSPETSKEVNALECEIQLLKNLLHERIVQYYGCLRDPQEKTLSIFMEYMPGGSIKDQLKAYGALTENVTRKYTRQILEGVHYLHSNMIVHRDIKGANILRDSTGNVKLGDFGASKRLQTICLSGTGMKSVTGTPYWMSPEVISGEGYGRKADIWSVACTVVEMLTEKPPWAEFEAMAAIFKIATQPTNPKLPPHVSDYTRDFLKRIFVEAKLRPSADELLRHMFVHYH

| SMILES | assay | setting | remaining binding |
| --- | --- | --- | --- |
| Cc1c(NC(=O)c2cc(C(N)=O)nc3cc(F)ccc23)c(C(F)(F)F)nn1Cc1ccc(C(C)(C)C)cc1 | cell-free assay, competition with immobilised ligand | 1 µM | 100% |
| COc1ncc2cc3ccccc3nc2c1C#N | cell-free assay, competition with immobilised ligand | 5 µM | 91% |
| CCC(=N\O)/C(C)=C/c1ccc(F)cc1 | cell-free assay, competition with immobilised ligand | 1 µM | 85% |
| C[C@@H](c1ccc(-n2cnc3c(N)ncnc32)cc1)N1CCc2nn(C)c(Cc3ccccc3)c2C1=O | binding, competition with immobilised ligand | 0.1 µM | 57% |
| CNC(=O)[C@@H]1CC[C@@H](n2c(-c3ccc4cnccc4c3)nc3ccc(C(=O)NCc4cccc(C(N)=O)c4)cc32)C1 | binding, competition with immobilised ligand | 1 µM | 86% |
| c1ccc(N2CCN(Cc3nc4ccccc4[nH]3)CC2)nc1 | binding, competition with immobilised ligand | 1 µM | 100% |
| O=C(NCC1CCOCC1)c1n[nH]cc1NC(=O)c1c(F)cccc1F | binding, competition with immobilised ligand | 1 µM | 73% |
| Cc1cnc(Nc2ccc(C(=O)N3CCC(N4CCCC4)CC3)cc2)nc1-c1cc2ccccc2s1 | binding, competition with immobilised ligand | 1 µM | 5.1% |
| CN(C)c1nccc(-c2cnn3ncccc23)n1 | binding | 1 µM | 78% |
| O=C(Nc1cccnn1)N1CCC(=Cc2cccc(Oc3ccc(C(F)(F)F)cn3)c2)CC1 | cell-free assay, competition with immobilised ligand | 1 µM | 100% |
| Nc1ncc2c(n1)-c1c([nH]c3ccc(C#CC4CC4)cc13)CCCC2 | binding, competition with immobilised ligand | 1 µM | 85% |
| CC1CCCN1c1nccc(-c2cnn3ncccc23)n1 (stereo not drawn) | binding | 1 µM | 98% |
| O=C(NCCCN1CCOCC1)c1ccc(Nc2ncc(Cl)c(-c3ccc(Cl)s3)n2)cc1 | binding, competition with immobilised ligand | 1 µM | 2.3% |
| CN(CCCC(F)(F)F)c1nccc(-c2cnn3ncccc23)n1 | binding | 1 µM | 96% |
| O=C(c1ccc(Nc2nccc(-c3cc4ccccc4s3)n2)cc1)N1CCC(N2CCCC2)CC1 | binding, competition with immobilised ligand | 1 µM | 43% |
| c1cnn2ncc(-c3ccnc(N4CCC45COC5)n3)c2c1 | binding | 1 µM | 58% |
| CCN1CCN(Cc2ccc(C(=O)Nc3ccc(C)c(Oc4ccc5c(c4)CC(=O)N5)c3)cc2C(F)(F)F)CC1 | binding, competition with immobilised ligand | 1 µM | 100% |
| Cc1nc(N2CC[C@@H](O)C2)ncc1-c1cc(C(F)(F)F)cc2[nH]ncc12 | binding, competition with immobilised ligand | 1 µM | 60% |
| N[C@@H]1CCN(c2nccc(-c3cnn4ncccc34)n2)C1 | binding | 1 µM | 100% |
| O=C(Nc1cccnn1)N1CC(C/C=C/c2cncc(Oc3ccc(C(F)(F)F)cn3)n2)C1 | cell-free assay, competition with immobilised ligand | 1 µM | 79% |
| C[C@@H]1CCN(c2nccc(-c3cnn4ncccc34)n2)C1 | binding | 1 µM | 79% |
